Measured values gathered from unrelated publications.
Target: Proto-oncogene tyrosine-protein kinase Src (SRC, Homo sapiens, UniProt P12931)

With `CCCS(=O)(=O)Nc1ccc(F)c(C(=O)c2c[nH]c3ncc(-c4ccc(Cl)cc4)cc23)c1F` the inhibition was < 20% (enzyme activity, inhibitor; 1 µM).
`CC/C(=N\NC(=O)NCc1cccc(O)c1)c1ccc(O)c(C)c1O` has an inhibition of 1.9% (enzyme activity, inhibitor; 0.1 µM).
`CO[C@@H](C)c1c(Nc2ccc([C@@H](N(C)C(=O)C3CCS(=O)(=O)CC3)C(F)(F)F)cc2)cnc2cc(Cl)nn12` has a remaining binding of 98% (cell-free assay, competition with immobilised ligand; 1 µM).
`Cc1cc(Nc2nc(-c3ccccc3)nc3ccccc23)n[nH]1` gave a remaining signal of 24.4% (cell-free assay; 0.5 µM).
`Cc1noc([C@H]2C[C@@H](c3ccc(C(F)(F)F)cc3)CN(C(=O)N3CCS(=O)(=O)C3)C2)n1` has a remaining binding of 96% (cell-free assay, competition with immobilised ligand; 1 µM).
`COc1ccc(COc2ccc(Cc3cnc(N)nc3N)cc2OC)cc1` gave a remaining signal of 97.9% (cell-free assay; 0.5 µM).
`COc1cc2ncnc(Nc3ccc(Oc4ccccc4)c(C)c3C)c2cc1OC` has an inhibition of 78% (enzyme activity, inhibitor; 1 µM).
For `CCC(=O)Nc1ccc2ncnc(Nc3cccc(Br)c3)c2c1`, the remaining signal was 93.6% (cell-free assay, inhibitor; 0.5 µM).
For `CNc1cccc2cc(C(=O)Nc3ccc(C(=O)O)cc3)c(=O)[nH]c12`, the inhibition was 5% (enzyme activity, inhibitor; 10 µM).
With `CCOc1cc(-c2nncn2C)ccc1Nc1ncc2cc(C)nc(NCC(C)(C)C)c2n1` the inhibition was < 15% (enzyme activity, inhibitor, FRET; 1 µM).
`CN(C)C1CCN(CC#Cc2nn(C3CCCC3)c3nc(NCc4ccccc4)ncc23)C1` (stereo not shown) has an inhibition of 12% (enzyme activity, inhibitor, FRET; 1 µM).
`O=C1c2ccccc2-c2n[nH]c3cccc1c23` gave an activity vs control of 97.6% (enzyme activity, inhibitor; 0.5 µM).
`FC(F)(F)Oc1cccc(-c2cnc3ccc(-c4ccncc4)nn23)c1` has an activity vs control of 45% (enzyme activity, inhibitor, radiometric; 5 µM).
`O=C(CSc1nc2nccnc2c(=O)n1CCc1ccccc1)Nc1nccs1` has an inhibition of 7% (enzyme activity, inhibitor; 10 µM).
`CNC(=O)c1cc2c(Oc3ccc(NC(=O)C4(C(=O)Nc5ccc(F)cc5)CC4)cc3)ccnc2cc1OC` gave an inhibition of 97% (enzyme activity, inhibitor, radiometric; 1 µM).
The inhibition of `COc1cccc2c(NCc3ccccc3)nc(-n3c(N)nc4ccccc43)nc12` is reported as -15.5% (target engagement in cells, inhibitor, chemoproteomics; 20 mM).
The remaining binding of `Cc1cc(NC(=O)c2cccc(S(F)(F)(F)(F)F)c2)cc(-n2ccn3nc(-c4cccnc4)cc23)c1` is reported as 100% (cell-free assay, competition with immobilised ligand; 1 µM).
`Cc1ccc(Nc2nccc(N(C)c3ccc4c(C)n(C)nc4c3)n2)cc1S(N)(=O)=O` has an inhibition of 89% (enzyme activity, inhibitor; 10 µM).
`O=C(NCc1ncc(C(F)(F)F)cc1Cl)c1ccc2c(c1)C1(CCS(=O)(=O)CC1)[C@@H](C1CC1)N2S(=O)(=O)c1ccc(F)cc1` gave a remaining binding of 98% (cell-free assay, competition with immobilised ligand; 1 µM).
For `O=C1NC(=O)c2cc(Nc3ccc(F)cc3)c(Nc3ccc(F)cc3)cc21`, the remaining signal was 101% (cell-free assay; 0.5 µM).
`Cn1nc(C(F)(F)F)cc1-c1cnc(N2CCc3cc(S(=O)(=O)Nc4c(F)cc(Cl)cc4F)cc(N4CCCC4=O)c32)nc1` gave a remaining binding of 100% (cell-free assay, competition with immobilised ligand; 1 µM).
With `CCCCNc1ncc2c(-c3ccc(F)cc3)nn(C[C@H]3CC[C@H](N)CC3)c2n1` the inhibition was 87.8% (target engagement in cells, inhibitor, chemoproteomics; 20 mM).
For `CNC(=O)c1ccc(Nc2ncc(C(F)(F)F)c(NCc3nccnc3N(C)S(C)(=O)=O)n2)cc1`, the remaining binding was 79% (cell-free assay, competition with immobilised ligand; 0.1 µM).
For `COc1cc2c(Nc3ccc(Br)cc3F)ncnc2cc1OCC1CCN(C)CC1`, the remaining signal was 11% (cell-free assay; 0.5 µM).
`CCC(=O)N[C@@H]1CC[C@H](C(=O)N(C)c2ccc(-c3nc4ccccc4o3)cc2)C1` gave a remaining binding of 100% (cell-free assay, competition with immobilised ligand; 1 µM).
`C=CC(=O)Nc1cc(Nc2nccc(Nc3cc(Cl)c(F)cc3C(C)(C)O)n2)c(OC)cc1N1CC[C@@H](N(C)C)C1` has an inhibition of 18% (enzyme activity, inhibitor; 1 µM).
With `C[C@@H]1CN(c2cc(-c3nn(C)c4ccc(OC5(C)CC5)cc34)ncn2)C[C@H](C)O1` the remaining binding was 100% (cell-free assay, competition with immobilised ligand; 1 µM).
`Cc1ccc(NC(=O)c2ccc(C)c(C(F)(F)F)c2)cc1C#Cc1nn(C2CCC(O)CC2)c2ncnc(N)c12` (stereo not shown) has a remaining signal of 0% (cell-free assay; 10 µM).
